In ChEMBL document CHEMBL1152609, “Synthesis and pharmacological exploitation of clioquinol-derived copper-binding apoptosis inducers triggering reactive oxygen species generation and MAPK pathway activation” (2009):
Active and inactive are the calls of the source. The calls are words filed in the database; no cut-off is given here.

Columns and labels:
HeLa [1] = assay: Growth inhibition of human HeLa cells after 48 hrs by MTT assay in presence of 10% FBS supplemented DMEM medium; assay type: functional
Procedure, shortened: (§1)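 Cells seeded at 5 × 10³/well and allowed 24 h to attach, then exposed to compound (DMSO stock) or vehicle for 48 h in 10% FBS DMEM at 37 °C, 5% CO₂. MTT (2 mg/mL in PBS) added for a further 2 h; formazan dissolved in DMSO and read at 570 nm. Inhibition = (1 − At/Ac) × 100. GI₅₀ interpolated from dose-response curves; mean ± SEM of 4–6 experiments; top concentration 40 μM.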

[2] = Growth inhibition of human BT-483 cells after 48 hrs by MTT assay in presence of 10% FBS supplemented DMEM medium; assay type: functional; conditions: BT-483, 48 h; procedure, shortened: as §1
HeLa [3] = assay: Activation of ERK phosphorylation in human HeLa cells at 1 uM in presence of 10 uM CuCl2 after 24 hrs by Western blot; assay type: cell-based
Procedure, shortened: (§2)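 HeLa cells grown in DMEM with 10% FBS, 2 mM glutamine and penicillin/streptomycin at 37 °C, 5% CO₂. Treated cells were lysed and the extracts run on Western blot. Membranes were blocked overnight at 4 °C in TBST/5% non-fat milk. Probed with phospho- and total ERK1/2, p38 and JNK antibodies, then anti-mouse or anti-rabbit IgG (1:10,000, 1 h, RT), with ECL detection.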

[4] = Activation of JNK phosphorylation in human HeLa cells at 1 uM in presence of 10 uM CuCl2 after 24 hrs by Western blot; assay type: cell-based; procedure, shortened: as §2
[5] = molecular target: T1, MAP kinase p38 (Homo sapiens) (UniProt O15264+Q15759+Q16539+P53778); assay: Activation of p38 phosphorylation in human HeLa cells at 1 uM in presence of 10 uM CuCl2 after 24 hrs by Western blot; assay type: cell-based; procedure, shortened: as §2
HeLa [6] = assay: Activation of ERK phosphorylation in human HeLa cells at 1 uM in presence of 10 uM CuCl2 after 48 hrs by Western blot; assay type: cell-based; procedure, shortened: as §2
[7] = Activation of JNK phosphorylation in human HeLa cells at 1 uM in presence of 10 uM CuCl2 after 48 hrs by Western blot; assay type: cell-based; procedure, shortened: as §2
[8] = Growth inhibition of human SKHep cells after 48 hrs by MTT assay in presence of 10% FBS supplemented DMEM medium; assay type: functional; procedure, shortened: as §1
[9] = Growth inhibition of human CE81T cells after 48 hrs by MTT assay in presence of 10% FBS supplemented DMEM medium; assay type: functional; procedure, shortened: as §1
HeLa [10] = assay: Growth inhibition of human HeLa cells after 48 hrs by MTT assay in presence of 1 uM CuCl2; assay type: functional; procedure, shortened: as §1
HeLa [11] = assay: Growth inhibition of human HeLa cells after 48 hrs by MTT assay in presence of 10 uM CuCl2; assay type: functional; procedure, shortened: as §1
HeLa [12] = assay: Growth inhibition of human HeLa cells after 48 hrs by MTT assay in presence of 50 uM CuCl2; assay type: functional; procedure, shortened: as §1
HeLa [13] = assay: Growth inhibition of human HeLa cells after 48 hrs by MTT assay in presence of 50 uM ZnCl2; assay type: functional; procedure, shortened: as §1
HeLa [14] = assay: Growth inhibition of human HeLa cells after 48 hrs by MTT assay in presence of 100 uM ZnCl2; assay type: functional; procedure, shortened: as §1
HeLa [15] = assay: Induction of apoptosis in human HeLa cells assessed as accumulation at subG1 phase at 1 uM after 24 hrs using propidium iodide staining by flow cytometry; assay type: functional
Procedure, shortened: (§3)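 HeLa cells exposed 24 h to test agent; controls were 0.5% DMSO and untreated cells. Optional additions were CuCl₂ 10 μM, tempol 1 mM or z-VAD. Cells were fixed in 80% ethanol and held at −20 °C. They were then stained 30 min at room temperature in the dark with PI 0.08 mg/mL, 0.1% Triton X-100 and RNase A 0.2 mg/mL in PBS. Subdiploid (sub-G1) fraction was quantified by flow cytometry as % of all events.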

HeLa [16] = assay: Induction of apoptosis in human HeLa cells assessed as accumulation at subG1 phase at 1 uM in presence of 10 uM CuCl2 after 24 hrs using propidium iodide staining by flow cytometry; assay type: functional; procedure, shortened: as §3
HeLa [17] = assay: Induction of apoptosis in human HeLa cells assessed as accumulation at subG1 phase at 2 uM after 24 hrs using propidium iodide staining by flow cytometry; assay type: functional; procedure, shortened: as §3
HeLa [18] = assay: Induction of apoptosis in human HeLa cells assessed as accumulation at subG1 phase at 1 uM in presence of 10 uM CuCl2 and 1 mM tempol after 24 hrs using propidium iodide staining by flow cytometry; assay type: functional; procedure, shortened: as §3
HeLa [19] = assay: Induction of apoptosis in human HeLa cells assessed as accumulation at subG1 phase at 1 uM in presence of 10 uM CuCl2 and 10 uM caspase inhibitor z-VAD after 24 hrs using propidium iodide staining by flow cytometry; assay type: functional; procedure, shortened: as §3
HeLa [20] = assay: Stimulation of reactive oxygen species in human HeLa cells at 1 uM in presence of 5 uM CuCl2 after 1 hr by dihydroethidium dye based fluorescence assay; assay type: functional, cell-based
Procedure, shortened: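 HeLa cells grown in DMEM with 10% FBS, 2 mM glutamine, penicillin/streptomycin at 37 °C, 5% CO2. Compound given with CuCl2, with or without tempol 1 mM; 0.5% DMSO control, untreated blank. Dihydroethidium 5 µmol/L loaded 30 min, PBS wash, epifluorescence microscopy; four separate cultures, two to six coverslips each.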

[21] = molecular target: T1, MAP kinase p38 (Homo sapiens); assay: Activation of p38 phosphorylation in human HeLa cells at 1 uM in presence of 10 uM CuCl2 after 48 hrs by Western blot; assay type: cell-based; procedure, shortened: as §2
HeLa [22] = assay: Activation of ERK phosphorylation in human HeLa cells at 1 uM in presence of 10 uM CuCl2 after 24 hrs by Western blot
[23] = Activation of JNK phosphorylation in human HeLa cells at 1 uM in presence of 10 uM CuCl2 after 24 hrs by Western blot
[24] = molecular target: T1, MAP kinase p38 (Homo sapiens); assay: Activation of p38 phosphorylation in human HeLa cells at 1 uM in presence of 10 uM CuCl2 after 24 hrs by Western blot
HeLa [25] = assay: Activation of ERK phosphorylation in human HeLa cells at 1 uM in presence of 10 uM CuCl2 after 48 hrs by Western blot
[26] = Activation of JNK phosphorylation in human HeLa cells at 1 uM in presence of 10 uM CuCl2 after 48 hrs by Western blot
[27] = molecular target: T1, MAP kinase p38 (Homo sapiens); assay: Activation of p38 phosphorylation in human HeLa cells at 1 uM in presence of 10 uM CuCl2 after 48 hrs by Western blot

GI50 (HeLa [1]): 710 nM | Activity [5]: Active | GI50 (HeLa [10]): 650 nM | GI50 (HeLa [11]): 250 nM | GI50 (HeLa [12]): 60 nM | GI50 (HeLa [13]): 480 nM | GI50 (HeLa [14]): 260 nM | Activity [21]: Active | Activity [24]: Active | Activity [27]: Active
Compound: Cc1ccc(S(=O)(=O)N2CCN(Cc3cc([N+](=O)[O-])c4cccnc4c3O)CC2)cc1
GI50 [2]: 1900 nM | Activity (HeLa [3]): Active | Activity [4]: Active | Activity (HeLa [6]): Active | Activity [7]: Active | GI50 [8]: 14.6 µM | GI50 [9]: 5.9 µM | Activity (HeLa [15]): 6.77% | Activity (HeLa [16]): 17.5% | Activity (HeLa [17]): 18.57% | Activity (HeLa [18]): 1.34% | Activity (HeLa [19]): 1.58% | Activity (HeLa [20]): Active | Activity (HeLa [22]): Active | Activity [23]: Active | Activity (HeLa [25]): Active | Activity [26]: Active
